Assay results as given in PubChem BioAssay AID1744 (Vanderbilt High Throughput Screening Facility, 2009).

target: Muscarinic acetylcholine receptor M1 (Rattus norvegicus) (UniProt P08482); experiment: muscarinic receptor subtype activation panel – cell-based, agonist mode, selectivity assay for M1 allosteric modulator project, profiling panel (AID 1744); details: CHO-K1 rat M1, Fluo-4 calcium flux
How it was run: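 System – CHO-K1 cells stably carrying rat M1 muscarinic receptor · Buffer or medium – Fluo-4 loading buffer at pH 7.4 · Dosing – compounds alone, agonist mode · Incubation – Fluo-4 dye loading for 1 h at 37 °C · Measured by – Fluo-4 calcium fluorescence · Benchmarks – maximal acetylcholine response as high reference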

EC50, active:
CCOC(=O)N1CCC(NCCNC(=O)c2cccc(F)c2)CC1 154 nM
CCOC(=O)N1CCC(NCCNC(=O)c2ccc(F)c(F)c2)CC1 211 nM
CCOC(=O)N1CCC(NCCNC(=O)c2ccccc2Cl)CC1 804 nM
CCOC(=O)N1CCC(NCCNC(=O)c2cccc(OC)c2)CC1 438 nM
CCOC(=O)N1CCC(NCCNC(=O)c2ccc(F)cc2)CC1 154 nM
CCOC(=O)N1CCC(NCCNC(=O)c2cccs2)CC1 1740 nM
CCOC(=O)N1CCC(NCCNC(=O)c2ccccc2C)CC1 198 nM
CCOC(=O)N1CCC(NCCNC(=O)c2ccccc2)CC1 152 nM
